Bioassay records deposited in PubChem BioAssay by Sanford-Burnham Center for Chemical Genomics.
CCR6 antag – CCR6 (human) receptor antagonism. P51684. 0.49% of 340,000 active. inhibition, % at 20 µM. CHO-K1 CCR6 PathHunter beta-arrestin, luminescence, CCL20-stimulated;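 active = compounds whose inhibition of the agonist-driven luminescence signal at 20 µM reaches about 50%, limit read from the data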;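 also: cells stimulated with CCL20 at 14 nM final; plate controls were DMSO with CCL20 for no effect and DMSO without agonist for full effect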
CXCR6 inh – inhibitors of human CXCR6 receptor; O00574; CHO-K1 PathHunter CXCR6 beta-arrestin, luminescence; inhibition, % at 20 µM; 0.36% of 360,000 active; AID 602244; in the data active = inhibition above about 34%, passing the limit was not always enough;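 also: antagonist mode with CXCL16 agonist at 10 nM final; 0% = 10 nM CXCL16 with DMSO and 100% = unstimulated wells without agonist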
APJ ag – APJ receptor agonism | AID 2520 | P35414 | activation, % at 20 µM | 0.11% of 330,000 active | CHO-K1 APJ PathHunter beta-arrestin, luminescence; 0% DMSO wells, 100% apelin;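 active = activation more than six SD over the plate average, tested at 20 µM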;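 also: 0% = DMSO alone and 100% = apelin-13 at 10 nM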
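Test system: CHO-K1 APJ beta-arrestin complementation cell line. Amount: cell density 1000 per well. Controls: DMSO negative, 10 nM Apelin-13 positive. Signal: luminescent beta-gal fragment complementation, chemiluminescent substrate. Read-out basis: agonist-driven arrestin binding to APJ. Timing: compound stimulation 90 min at 25 °C, detection 60 min.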
APJ antagonist – antagonists of human APJ apelin receptor. CHO-K1 APJ beta-arrestin complementation, luminescence. inhibition, % at 20 µM. 0.32% of 330,000 active. AID 2521;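 active = inhibition above about 40% at 20 µM, limit read from the data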;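 also: cells challenged with 10 nM apelin-13 agonist together with compound; plate controls were apelin-13 plus DMSO wells for no effect and DMSO wells lacking apelin-13 for full effect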
EBI2 antag – EBI2 (human) antagonism. P32249. EBI2 beta-arrestin recruitment, luminescence, 7a,25-OHC stimulated. inhibition, % at 5 µM. 0.81% of 360,000 active. AID 651636; in the data active = inhibition above about 38%;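 also: enzyme fragment complementation signal reports receptor beta-arrestin coupling in cells; 0% = agonist plus DMSO wells and 100% = wells without agonist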
Target sequence (P32249 whole entry, looked up, the tested form may be a part): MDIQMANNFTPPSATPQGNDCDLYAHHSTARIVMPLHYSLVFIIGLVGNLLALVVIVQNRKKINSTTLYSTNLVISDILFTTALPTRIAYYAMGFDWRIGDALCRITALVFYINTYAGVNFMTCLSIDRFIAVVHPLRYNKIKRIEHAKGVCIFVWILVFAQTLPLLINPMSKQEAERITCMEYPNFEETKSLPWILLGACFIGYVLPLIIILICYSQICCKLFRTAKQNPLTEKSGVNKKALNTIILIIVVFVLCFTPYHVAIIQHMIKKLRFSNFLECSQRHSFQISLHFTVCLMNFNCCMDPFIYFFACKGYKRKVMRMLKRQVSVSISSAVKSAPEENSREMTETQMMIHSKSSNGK
EBI2 conf – confirmation of human EBI2 receptor antagonists; shares compounds with EBI2 antag; EBI2 beta-arrestin luminescence, 7a,25-OHC antagonism; inhibition, % at 5 µM; 29% of 2,400 active; AID 651997;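 active = inhibition of at least 50%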
EBI2 agonist – activates EBI2, counter-screen for EBI2 antagonists; shares compounds with EBI2 antag; AID 652000; EBI2-expressing cells, agonist mode, luminescence, 60 min; 0% vehicle, 100% 7α,25-dihydroxycholesterol control; activation, % at 5 µM; 2,400 tested, under 10 active;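 active = activation of at least 50%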
bGal cs – counter-screen for EBI2 antagonists: E. coli beta-galactosidase inhibition; shares compounds with EBI2 antag; purified beta-galactosidase, luminescent Galacton Star, 15 min; inhibition, % at 5 µM; 1% of 2,400 active;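 active = replicate-average signal at least 3 plate SD below neutral wells, shown as high inhibition, flagging enzyme-inhibiting false positives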;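 also: 0% = DMSO wells with enzyme and 100% = wells lacking enzyme; higher means stronger loss of beta-gal luminescence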
* = called active by the depositor; nt = no result given. The list is not random: actives were taken first. Their share in the collection is about 1.5%.

SMILES	CCR6 antag	CXCR6 inh	APJ ag	APJ antagonist	EBI2 antag	EBI2 conf	EBI2 agonist	bGal cs
Cc1cc(NC(=O)c2ccc3c(c2)C(=O)N(Cc2ccccc2)C3=O)no1	3	-3	-1	4	47*	20	0	5
COc1ccc(-c2nc(N)ncc2-c2ccccc2)c(O)c1	2	2	-2	-13	61*	6	-1	-9
O=C(/C=C/c1ccc(Cl)cc1)NCc1cccs1	17	5	-1	-35	53*	53*	-1	-9
COc1ccc(OC)c(NC(=O)CN(c2ccc(C)cc2)S(=O)(=O)c2c(C)noc2C)c1	19	0	-3	11	48*	15	-1	-9
c1c[nH]c(CN2CCN(Cc3ncc[nH]3)CC2)n1	-19	-3	nt	nt	10	nt	nt	nt
C/C=C(/C)C(=O)OC1CC(C)(C)C[C@H]2C3=CC[C@@H]4[C@@]5(C)CCC(O[C@@H]6O[C@@H](C(=O)O)[C@@H](O)C(O[C@@H]7OC[C@H](O)[C@@H](O)[C@@H]7O[C@@H]7OC(CO)C(O)[C@@H](O)[C@@H]7O)C6O[C@@H]6OC(CO)C(O)C(O)C6O)[C@@](C)(CO)[C@@H]5CC[C@]4(C)[C@]3(C)CC(O)[C@@]12CO (some centres not stated)	27	15	12	23	-15	nt	nt	nt
Cc1ccc(SCC2(O)CCN(S(=O)(=O)c3ccc(Cl)cc3)CC2)cc1	2	-3	1	2	28	nt	nt	nt
CCc1nc2ccc(C(=O)N(C)CCCN(C)C)cn2c1N(CC)CCOC	nt	-5	nt	nt	2	nt	nt	nt
Cc1ccc(NCCC(=O)c2ccccc2)cc1Cl	5	0	-1	-10	8	nt	nt	nt
O=C(CN1C(=O)C2CC=CCC2C1=O)Nc1cc(C(F)(F)F)ccc1N1CCCC1 (configuration not stated)	13	4	-3	27	46*	20	0	5
CC(=O)Nc1ccc(S(=O)(=O)N2CCN(CC(O)COc3ccc4ccccc4c3)CC2)cc1 (configuration not stated)	7	-14	0	-24	57*	24	1	4
Cc1c(CN2CCCC(C(=O)c3cccc(OC(C)C)c3)C2)c(=O)n(-c2ccccc2)n1C (configuration not stated)	25	6	-3	-1	3	nt	nt	nt
Cc1ccc(C(=O)N2CCN(Cc3nc4sc5c(c4c(=O)[nH]3)CCCC5)CC2)cc1	-7	0	-1	4	44*	12	-1	-13
Cc1nn(-c2ccccc2)c(C)c1/C=N/NC(=O)c1cc(-c2ccc(Br)s2)[nH]n1	-6	11	-3	-9	59*	22	0	8
Cc1ccccc1NC(=O)c1nn(C)c2c1CS(=O)(=O)c1ccccc1-2	-1	-6	1	9	4	nt	nt	nt
O=C(/C=C/c1ccccc1)N1CCN(c2ccc([N+](=O)[O-])c(N3CCOCC3)c2)CC1	15	-4	4	18	78*	58*	-2	-7
Cc1ccc(CNC(=S)Nc2cc(C(=O)O)ccc2C)cc1	-7	0	-1	8	5	nt	nt	nt
COc1ccc(OCC(=O)N2CCN(S(=O)(=O)c3ccc4c(c3)OCCO4)CC2)cc1	nt	-5	nt	nt	82*	55*	0	-13
O=C(COc1ccc(Br)cc1)NCCN1CCCC1	14	0	-3	-14	0	nt	nt	nt
CN(CCc1nc2ccc(Cl)cc2[nH]1)Cc1nc(CC2CC2)no1	1	5	-2	-1	6	nt	nt	nt
COc1cc(Cl)c(C)cc1NC(=O)COC(=O)CCc1nc2ccccc2c(=O)[nH]1	3	0	-8	17	-7	nt	nt	nt
Cc1nc2ccccn2c1-c1csc(Nc2cccc(O)c2)n1	9	-3	nt	nt	8	nt	nt	nt
Cc1oc(-c2ccccc2Cl)nc1CS(=O)(=O)CC(=O)NC1CCCC1	12	6	-8	15	-3	nt	nt	nt
O=C1C=C(c2ccc(Oc3ccccc3)cc2)C[C@@H](c2ccc(Cl)cc2)C1	14	1	-1	8	14	nt	nt	nt
FC(F)Oc1ccc(NC(=S)Nc2ccc3cn[nH]c3c2)cc1	-3	3	0	-24	53*	47	0	-14
SMILES	CCR6 antag	CXCR6 inh	APJ ag	APJ antagonist	EBI2 antag	EBI2 conf	EBI2 agonist	bGal cs
CN(/C=C/C(=O)C(F)(F)F)Cc1ccccc1	-16	0	0	-16	39*	6	0	11
N#C/C(=C(/O)c1ccc(Br)s1)c1nc2ccccc2[nH]1	13	3	-4	13	0	nt	nt	nt
O=C(c1cc2ccccc2o1)N1CCN(Cc2ccc3c(c2)OCO3)CC1	6	-2	-1	10	70*	37	1	6
CCC(C)Sc1cc(-c2nc3ccc(C)cn3c2NCc2ccccc2)ccc1OC (configuration not stated)	44	36	nt	nt	-16	nt	nt	nt
CC(=O)N/C(=C\c1ccccc1)C(=O)OC/C=C/c1ccccc1	17	8	3	1	5	nt	nt	nt
O=C(/C=C/c1cccs1)N1CCC2(CC1)Oc1ccc(Cl)cc1C(=O)C21CC(c2cccnc2)=NO1 (configuration not stated)	19	4	13	0	66*	18	-1	-12
Cc1cc(C)n2nc(C(=O)Nc3ccc(S(=O)(=O)N(C)C)cc3)nc2n1	3	2	-3	10	-4	nt	nt	nt
Cc1ccc(OCC(=O)N2CCN(C(=O)Cc3ccccc3)CC2)cc1	-26	1	-1	7	58*	49	-1	-4
Cc1nn(-c2ccc(Cl)cc2)c2[nH]c(CCl)cc(=O)c12	5	8	-2	6	3	nt	nt	nt
CCn1c(SCC(=O)NCC2CCCO2)nc2c([nH]c3ccccc32)c1=O (configuration not stated)	7	0	-7	-17	-16	nt	nt	nt
CN(C)c1ccc(NC(=O)CN2CCN(S(=O)(=O)c3cc(Cl)ccc3Cl)CC2)cc1	-3	5	-3	9	64*	41	-1	-12
N#Cc1nc(COc2ccc(F)cc2)oc1N1CCC(Cc2ccccc2)CC1	11	10	-3	14	60*	14	0	0
CC(=O)N1CCOc2ccc(S(=O)(=O)N3CCC(C(=O)NCc4ccc(Cl)cc4)CC3)cc21	nt	-6	nt	nt	90*	80*	2	1
CCC(C)[C@H]1CNC(=O)C(=O)N1CCc1cccc2ccccc12 (some centres not stated)	nt	1	nt	nt	11	nt	nt	nt
Cc1ccc(NC(=O)c2ccc3c(c2)C(=O)N(CC2CCCO2)C3=O)cc1C (configuration not stated)	19	6	-3	3	74*	52*	2	-4
COc1ccc(-n2cc([N+](=O)[O-])c(=O)c3ccc(Cl)cc32)cc1	14	-2	-5	14	-9	nt	nt	nt
